MrgX1 allo act = allosterically activates human MrgX1 receptor signaling. MrgX1-HEK293, Fluo-4 calcium flux, FDSS; active compounds read high. Q96LB2. hit rate 0.63% among 310,000. AID 588675. B-score at 10 µM;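 active = plate-corrected calcium response at least 3 library SD above typical, normal starting fluorescence, not activating the receptor alone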;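 note: compound read alongside a low EC10 to EC30 dose of BAM8-22 agonist; peak minus trough fluorescence over baseline measured at the second addition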
RGS4 block = inhibitors of human RGS4 | P49798 | HEK293 M3R/RGS4 inducible, Fluo-4 calcium flux; active compounds read high; triggered by carbachol at its EC20 | B-score at 10 µM | hit rate 0.45% among 310,000;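 active = B-score, a plate-corrected calcium signal, over three deviations above library mean, with baseline fluorescence within five deviations of library mean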;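 note: RGS4 expression induced by doxycycline in cells with stable M3 receptor; B-score is computed from the integrated fluorescence ratio over baseline after carbachol; higher B-score means a larger calcium signal and so more RGS4 inhibition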
Target sequence (P49798 whole entry, looked up): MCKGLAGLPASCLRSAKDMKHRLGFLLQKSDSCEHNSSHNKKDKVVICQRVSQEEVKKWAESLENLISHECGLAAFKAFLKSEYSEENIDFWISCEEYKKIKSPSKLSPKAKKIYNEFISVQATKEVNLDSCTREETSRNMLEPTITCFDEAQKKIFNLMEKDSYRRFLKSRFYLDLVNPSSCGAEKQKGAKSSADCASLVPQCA
MrgX1 antagonist = antagonists of human MrgX1 receptor; Q96LB2; MRGX1-HEK293 calcium flux, Fluo-4, BAM8-22 antagonism; active compounds read low; B-score at 10 µM; hit rate 1.3% among 310,000; AID 588676;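 active = calcium-response B-score plate-corrected more than 3 library SD below zero, starting fluorescence within 5 deviations, no agonist response on first addition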;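 note: peak minus trough fluorescence over baseline after final BAM8-22 challenge near maximal dose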
MrgX1 agonist = human MrgX1 receptor agonism, primary screen | MrgX1-HEK293 cells, Fluo-4 calcium fluorescence, agonist mode; active compounds read high | B-score at 10 µM | hit rate 0.44% among 310,000 | AID 588627;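 active = calcium response B-score plate-corrected fluorescence ratio at least 3 library SD, with starting fluorescence B-score inside 5 SD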
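Test system: HEK293 cells stably expressing human MrgX1 receptor; amount: 15,000 cells per well; doses: compound delivered in addition one of three; times: overnight plating before 1 h dye loading; detection: Fluo-4 NW calcium-flux fluorescence, kinetic read; read-out basis: B-scored fluorescence response ratio; controls: positive and negative controls per plate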
RGS4 act = potentiators or activators of RGS4 | HEK293 M3R/inducible RGS4, carbachol calcium flux Fluo4; active compounds read low | B-score at 10 µM | hit rate 0.92% among 310,000 | AID 463111;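 active = B-score of the integrated calcium signal more than 4 SD below the library mean, with starting fluorescence not abnormally high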;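 note: negative B-score means reduced calcium response which marks RGS4 activation or potentiation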
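System – HEK293 FlpIn-TREx cells, stable M3R, doxycycline-inducible RGS4 · Reagent – ECmax carbachol challenge · Times – compound preincubation 20 min at room temperature before agonist · Technique – Fluo4 fluorescence kinetic imaging of calcium · Measure – B score of integrated Fluo4 ratio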
RGS4 act valid = confirmation of RGS4 activators. shares compounds with RGS4 act. HEK293 M3R/RGS4 inducible, carbachol calcium flux Fluo4. inhibition, % at 10 µM. hit rate 89% among 1,100. AID 602282;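 active = inhibition above 3 SD of the buffer control wells, cut at about 41% in these data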;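 note: signal is the integrated peak-minus-minimum Fluo4 fluorescence over baseline ratio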
RGS4 act ctr = counter-screen for RGS4 activators: effect in non-induced cells | inhibition, % at 10 µM | shares compounds with RGS4 act | hit rate 82% among 1,100 | HEK293 M3R non-induced RGS4, Fluo4 calcium flux; after carbachol challenge at its EC90 | AID 602283;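 active = inhibition exceeding 3 SD of buffer-only control wells, cut at about 26% in these data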;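 note: percent drop in integrated peak-minus-baseline over baseline Fluo4 ratio after carbachol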
Starred values were filed as active, the others as inactive; i = inactive; / = not tested or not shown; ! = not confirmed by another sample. Rows were chosen to be rich in hits. Some 3.5% of all compounds tested hit in one or more screens of this group.

SMILES	MrgX1 allo act	RGS4 block	MrgX1 antagonist	MrgX1 agonist	RGS4 act	RGS4 act valid	RGS4 act ctr
CC(C)C1Oc2ccccc2C(=O)N(CC(=O)c2ccc3c(c2)OCCO3)C1=O (stereo unspecified)	i	i	i	i	-7.8*	0	0
Cc1ccc(O)c(C(=O)c2cnc(/N=C(\N)N(C)C)nc2)c1	i	i	i	i	-8.8*	90*	69*
COc1ccc(C(=O)NCc2ncccc2C)cc1OC1CCN(C(C)=O)CC1	i	i	i	i	i	/	/
N#CCC(=O)N/N=C/c1c(-c2ccccc2)n(-c2ccccc2)c2ccccc12	i	i	i	i	-12*	86*	50*
O=C(O)c1ccc(N/N=C/c2ccc(-c3ccccc3)cc2)cc1	/	i	/	/	i	/	/
O=C(Nc1ccc(Cl)cc1)N(C1=NCCC1)c1ccc(OC(F)F)cc1	i	i	i	i	-10*	92*	92*
COc1ccc(NCc2nnc(-c3ccccc3)o2)cc1	i	i	i	i	i	/	/
CCc1cc(=O)oc2c(C)c(OC(C)C(=O)NCCCn3ccnc3)ccc12 (stereo unspecified)	i	i	i	i	i	/	/
CCOC(=O)c1c(C(C)(C)C)oc2ccc(OCC#N)cc12	i	i	i	i	-8.8*	92*	92*
COc1cccc(C(=O)NCC2CCN(c3ccc(S(=O)(=O)N4CCOCC4)cc3)CC2)c1	i	i	i	i	-8.6*	92*	58*
Cc1ccc(NNC(=O)c2ccno2)cc1Cl	i	i	i	i	i	/	/
Cc1nc2ccn(Cc3ccccc3)c(=O)c2cc1C(=O)N1CCN(c2ccccc2)CC1	i	i	i	i	i	/	/
CC(NC(=O)c1ccc(C(C)(C)C)cc1)C(c1cccs1)N1CCOCC1 (stereo unspecified)	i	i	i	i	i	/	/
CCOC(=O)C1CCCN(C(=O)c2cc(-c3ccc(C)cc3)nc3ccccc23)C1 (stereo unspecified)	i	i	i	i	-9.1*	48*	0
Cc1ccc2oc(=O)c3cc(C(=O)NCCCN4CCc5ccccc5C4)sc3c2c1	i	i	i	i	-7.7*	51*	84*
CC1(c2cccc(Br)c2)NC(=O)N(CC(=O)Nc2ccc(S(N)(=O)=O)cc2)C1=O (stereo unspecified)	i	i	i	i	i	/	/
O=C(/C=C/c1ccccc1)c1ccc2c(c1)OCO2	i	i	i	i	i	/	/
S=C(NCC1CCCCC1)Nc1ccc(Oc2ccccc2)cc1	i	i	i	i	-7.6*	93*	60*
CCCCN(C)C(=O)c1cc2c(Cl)nc3ccccc3c2s1	i	i	i	i	-8.7*	59*	45*
Cc1sc2ccccc2[n+]1CC(=O)c1ccccc1	i	i	i	i	i	/	/
COc1ccc(CN(C)C(=O)c2[nH]c(C)c(C(C)=O)c2C)cc1F	i	i	i	i	i	/	/
Fc1ccc(N2CCN(C3=Nc4cccc5cccc3c45)CC2)cc1	i	i	i	i	-13*	94*	74*
CCn1c(C)nnc1SCC(=O)NC1CCCC1	i	i	i	i	i	/	/
Cn1c(=O)n(CCOc2ccccc2Cl)c2ccccc21	i	i	i	i	-7.8*	88*	40*
CCOC(=O)NN1C(=O)c2ccccc2NC1c1ccc(OC)cc1 (stereo unspecified)	i	i	i	i	i	/	/
COC(=O)c1ccc(CN2CCC(CO)(Cc3ccccc3Cl)CC2)cc1	i	i	i	i	-7.8*	92*	60*
CC1CCC(C(C)C)C(OC(=O)Cn2c(-c3ccc(Br)cc3)[n+](C)c3ccccc32)C1 (stereo unspecified)	i	i	-6*!	i	-11*	94*	81*
Cc1ccc(NC(=O)COc2coc(CN3CCN(c4ccccc4)CC3)cc2=O)cc1	i	i	i	i	i	/	/

Source: PubChem (Johns Hopkins Ion Channel Center)
